This is a sample that favours compounds with a hit; in the whole collection about 2.2% have one here.
HKDC1 inh: HKDC1 hexokinase inhibitors, primary screen, biochemical, fluorescence, uHTS; Q2TB90; recombinant HKDC1, G6PDH/diaphorase resazurin coupled fluorescence; actives 0.16% (n = 340,000); inhibition, % at 20 µM; AID 493160, 2011;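 active = inhibition above about 35% when tested at 20 µM, limit read from the data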
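Test system: recombinant HKDC1 (HK5) hexokinase enzyme, produced in-house / Doses: 20 µM test compound, 1% DMSO / Timing: 90 min, room temperature / Detection: G6PDH/diaphorase-coupled fluorescence, 1 mM NADP, 100 µM resazurin, 525/613 nm / Control set: DMSO wells with and without enzyme mix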
Neddylation inh: inhibitors of cullin neddylation, primary screen, biochemical, TR-FRET, uHTS, NAE and Ubc12. inhibition, % at 25 µM. AID 651699, 2012. actives 0.58% (n = 360,000). NEDD8-conjugating enzyme Ubc12 (Homo sapiens) + NEDD8-activating enzyme E1 regulatory …; in the data active = inhibition above about 36%
Target sequence (P61081 whole entry, looked up): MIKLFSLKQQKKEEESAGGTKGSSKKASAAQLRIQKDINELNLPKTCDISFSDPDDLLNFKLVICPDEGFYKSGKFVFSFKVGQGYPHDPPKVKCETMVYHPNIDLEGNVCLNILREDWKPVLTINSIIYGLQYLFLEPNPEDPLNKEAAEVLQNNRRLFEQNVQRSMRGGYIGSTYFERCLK
Target sequence (Q13564 whole entry, looked up): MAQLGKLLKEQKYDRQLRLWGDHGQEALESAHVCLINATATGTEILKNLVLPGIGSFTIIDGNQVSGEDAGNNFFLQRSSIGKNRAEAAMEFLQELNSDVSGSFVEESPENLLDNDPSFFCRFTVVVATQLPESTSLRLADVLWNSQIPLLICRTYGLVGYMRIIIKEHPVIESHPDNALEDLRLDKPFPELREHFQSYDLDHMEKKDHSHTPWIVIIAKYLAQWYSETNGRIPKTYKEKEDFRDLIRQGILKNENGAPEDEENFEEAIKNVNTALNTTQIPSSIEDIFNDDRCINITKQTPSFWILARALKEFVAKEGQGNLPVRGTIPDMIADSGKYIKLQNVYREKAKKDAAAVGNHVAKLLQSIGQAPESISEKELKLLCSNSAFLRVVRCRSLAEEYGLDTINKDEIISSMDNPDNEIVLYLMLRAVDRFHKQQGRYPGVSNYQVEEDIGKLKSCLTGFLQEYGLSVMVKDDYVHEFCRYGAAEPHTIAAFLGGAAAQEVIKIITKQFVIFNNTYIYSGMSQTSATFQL
PfGluPho inh: PfG6PD enzyme inhibitors, primary screen, biochemical, fluorescence intensity, uHTS | PfGluPho enzyme, NADPH resazurin-diaphorase fluorescence | actives 0.78% (n = 350,000) | inhibition, % at 20 µM | glucose-6-phosphate dehydrogenase-6-phosphogluconolactonase (Plasmodium falciparum 3D7);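 active = inhibition reaching at least a set limit at 20 µM in the primary screen, cut at about 59% in these data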
PfM18AAP inh: PfM18AAP inhibitors, malaria aminopeptidase, primary screen, biochemical, QFRET, recombinant enzyme; M18 aspartyl aminopeptidase (Plasmodium falciparum 3D7); H-Glu-NHMec fluorogenic cleavage; inhibition, % at 7.35 µM; actives 1.2% (n = 290,000);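 active = inhibition above the campaign mean inhibition over all tested compounds plus 3 SD, cut at about 28% in these data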
Neddyl conf: blockade of NEDD8 conjugation to cullin – biochemical, TR-FRET, single concentration, confirmation. shares compounds with Neddylation inh. TR-FRET cullin neddylation biochemical assay. calls only at 25 µM. actives 13% (n = 1,800); in the data active = inhibition above about 40%;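 note: neddylation substrate is the cullin 1 ring ligase complex with SKP2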
A number is an active result; - = inactive; . = no result given; + = active, no number; ! = not active in a repeat.

SMILES | HKDC1 inh | Neddylation inh | PfGluPho inh | PfM18AAP inh | Neddyl conf
COc1cccc2c(=O)cc(C)n(CC(=O)Nc3cccc(C)c3)c12 | - | 44 | - | - | -
COC(=O)[C@@H](NCc1cccc(CN([C@H](C(=O)OC)C(C)C)S(C)(=O)=O)c1)C(C)C | - | - | - | - | .
O=C(Nc1ccc2nsnc2c1)N1CCCCC1 | - | 43.7 | - | - | -
Cc1ccc(-n2c(C)cc(-c3csc(N)n3)c2C)cc1 | - | - | - | - | .
CC(C)CC1Nc2ccc(C(=O)NCc3ccc4c(c3)OCO4)cc2NC1=O (stereo not given) | - | - | - | 29 | .
COc1ccc(C2(O)CC3CCC(C2)N3c2nc(C)cc(C)c2C#N)cc1 (stereo not given) | - | 38 | - | - | -
OCC1OC(c2ccc(OCc3ccccc3)cc2OCc2ccccc2)C(O)C1O (stereo not given) | . | - | - | . | .
O=c1c2ccccc2ncn1-c1ccc(Cl)cc1Cl | - | - | - | - | .
S=C(Nc1ccc2nc(-c3ccccn3)c(-c3ccccn3)nc2c1)N1CCOCC1 | - | 47 | - | - | -
Cc1nc2ccccc2c(=O)n1NC(=O)c1cccc(Cl)c1 | - | - | - | - | .
Cc1ccc(Oc2nc3c(C)cccn3c(=O)c2/C=C(\C#N)C(N)=O)cc1 | - | 46 | - | - | -
COc1c(S(=O)(=O)N2CCN(C(=O)c3ccco3)CC2)ccc(Cl)c1Cl | - | - | - | - | .
CC1(C)Cc2c(c(-c3ccco3)nc3sc4c(NCCN5CCOCC5)ncnc4c23)CO1 | - | 51.3 | - | - | -
COc1ccc(OC)c2[nH]c(=O)c(CCNC(=O)c3ccc(S(=O)(=O)N4CCCCC4)cc3)cc12 | - | - | - | - | .
CC(=NNc1nc2ccccc2o1)c1ncccn1 | - | - | - | . | .
c1cncc(-c2nnc(-c3cccs3)o2)c1 | - | 52 | - | - | .
CN(C)c1ccc(N=Cc2ccco2)cc1 | - | - | 60 | - | .
O=C(NC(=S)NN1CCOCC1)c1cc(Br)ccc1Cl | - | - | - | . | .
COCCCOc1ccnc(CS(=O)c2nc3ccccc3[nH]2)c1C (stereo not given) | - | - | - | 31 | .
CC1=NN(c2ccccc2)C(=O)C1N=Nc1ccc(C)cc1 (stereo not given) | . | . | . | - | .
Cc1ccc(C(=O)/C=C/N(C)C)o1 | - | - | - | - | .
Cc1ccc2nc(NCCCN3CCOCC3)c(C=NCCCN3CCOCC3)c(=O)n2c1 | - | 42 | - | - | -
CC1CCN(C(=O)Nc2ccc3nsnc3c2)CC1 | - | 44.5 | - | - | +
Cc1ccc(C(=O)NNC(=O)c2ccccc2O)cc1S(=O)(=O)N1CCCCC1 | - | - | - | . | .
CCOc1cc(/C=C/C(=O)Nc2ccc(C(=O)NCCN(CC)CC)cc2)ccc1OCC(C)C | - | 53.8 | - | - | +
SMILES | HKDC1 inh | Neddylation inh | PfGluPho inh | PfM18AAP inh | Neddyl conf
CCOC(=O)Cn1nc(/C=C/c2ccc(C(C)C)cc2)ccc1=O | - | 48.8 | - | - | .
Cc1ccc(-c2cc(-c3n[nH]c(=S)o3)c3ccccc3n2)cc1 | - | 49 | - | - | .
Cc1ccc(S(=O)(=O)N2CCN(C(=O)c3cc(C4CC4)nc4c3cnn4C(C)C)CC2)cc1 | - | - | - | . | .
CN1CCc2c(sc3nc(SCC(=O)N4CCOCC4)nc(N)c23)C1 | - | 42 | - | - | -
C=C(C)COc1cc2oc(=O)c(CC(=O)N3C[C@H]4C[C@@H](C3)c3cccc(=O)n3C4)c(C)c2cc1Cl | - | . | - | - | .
COC(=O)c1cccc(CN2C(=O)SC(Nc3ccccc3)C2=O)c1 (stereo not given) | - | 37 | - | - | -
Cc1cccc(C(=O)OCC(=O)c2cccc(Br)c2)c1O | - | - | - | - | .
CCc1c(-c2cccc(Br)c2)ncn1Cc1cccc(-c2ccccc2)c1 | . | - | . | . | .
O=C(O)c1cc(S(=O)(=O)NC(Cc2c[nH]c3ccccc23)C(=O)O)ccc1Cl (stereo not given) | - | - | - | - | .
C(=C\c1nnc2c3ccccc3ncn12)/c1ccccc1 | - | - | - | - | .
Cc1nn(C)c2nc(-c3cccs3)cc(C(F)(F)F)c12 | - | 45 | - | - | -
CC(C)NC(=O)CSc1nnc(-c2ccc3ncccc3c2)n1C | - | - | - | - | .
O=C(Nc1cccc(-c2nc3cccnc3s2)c1)C1c2ccccc2Oc2ccccc21 | - | - | - | - | .
CC(C)(C)OC(=O)N1Cc2ccccc2C[C@H]1C(=O)NC1CCCC1 | - | - | - | - | .
COC(=O)c1ccc(NC(=O)CCN2CCOCC2)cc1 | - | - | - | - | .
O=C1OCc2nc3cc4c(cc3c(-c3ccc(F)cc3)c21)OCO4 | - | 52.1 | - | - | -
Cc1cc(F)ccc1S(=O)(=O)Nc1ccccc1C(=O)NC1CCN(Cc2ccccc2)CC1 | - | 47 | - | . | +
CC(=O)N1CCN(c2ccc(NS(=O)(=O)c3ccc(C)cc3)cc2)CC1 | - | - | - | - | .
CCNC(=O)/C(C#N)=C/c1c(N2CCN(c3ccccc3)CC2)nc2ccccn2c1=O | - | 43 | - | - | +
CC(C)NC(=O)C1(C)CN(S(C)(=O)=O)CC(=O)N1CCCn1ccnc1 (stereo not given) | . | - | . | . | .
O=c1c(Cc2ccccc2)c(O)c2cccc3c4c(n1c23)CCCC4 | - | 39.3 | - | - | -
Clc1ccc(-c2cn3ccccc3n2)cc1 | - | 40 | - | - | -
CCCOC(=O)Nc1nc2ccccc2o1 | - | - | - | - | .
Cc1nnc(N2CCC(C(=O)NC3CCC(C)CC3)CC2)c2nn(-c3ccc(Cl)cc3)c(C)c12 (stereo not given) | - | 46 | - | - | -
Cn1cnc(S(=O)(=O)Nc2ccc(OC(F)F)cc2)c1 | - | 49 | - | - | -
SMILES | HKDC1 inh | Neddylation inh | PfGluPho inh | PfM18AAP inh | Neddyl conf
O=C(Nc1ccccc1)c1cccc(C(=O)Nc2ccccc2)n1 | - | 51 | - | - | -
CCCCn1c(SC(C)C(=O)c2ccc(OC)cc2)nc2cc(S(N)(=O)=O)ccc21 (stereo not given) | - | - | - | - | .
Cc1cc(C)c2c(C)[nH]nc2n1 | - | - | - | - | .
O=C1N[C@@H](Cc2c[nH]c3ccccc23)C(=O)N[C@H]1Cc1ccccc1 | - | - | - | . | .
CC1(C)OC(=O)N(c2ccccc2)C12C=Cc1cc(Br)ccc1O2 (stereo not given) | - | - | - | - | .
Cc1cccn2c(/C=N/OCc3cccc(F)c3)c(-c3ccc(Cl)cc3)nc12 | - | 47.9 | - | - | -
CC(Oc1ccc2ccc(=O)oc2c1)C(=O)N1CCOCC1 (stereo not given) | - | 53.0 | - | . | .
